Compounds with a hit are over-represented: about 4% of the library has one in this group of screens.
OX1R antag-1 – antagonists of human orexin 1 receptor (OX1R) | O43613 | OX1R-expressing cells, FRET antagonist read-out | inhibition, % at 6.6 µM | 330,000 compounds, 1.8% hits | AID 485270; in the data active means inhibition mostly above about 38%, no sharp cut-off; inactive means mostly below about 40%
Target sequence (O43613 whole entry, looked up): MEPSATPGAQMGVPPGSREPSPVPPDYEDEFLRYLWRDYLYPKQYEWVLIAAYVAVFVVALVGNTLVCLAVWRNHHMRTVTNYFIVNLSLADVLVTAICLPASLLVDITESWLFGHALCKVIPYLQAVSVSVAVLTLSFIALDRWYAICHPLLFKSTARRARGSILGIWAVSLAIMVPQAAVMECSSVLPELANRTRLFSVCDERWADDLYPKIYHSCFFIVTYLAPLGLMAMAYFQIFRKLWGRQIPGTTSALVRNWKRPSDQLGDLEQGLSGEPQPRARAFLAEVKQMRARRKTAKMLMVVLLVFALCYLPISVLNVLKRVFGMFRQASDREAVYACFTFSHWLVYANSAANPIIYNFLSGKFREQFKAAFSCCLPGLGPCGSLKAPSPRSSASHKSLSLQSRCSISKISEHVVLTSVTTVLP
TAAR1 antag – antagonists of human TAAR1. inhibition, % at 3 µM. Q96RJ0. CHO RD-HGA16 TAAR1, Fluo-8 calcium fluorescence, antagonist. 360,000 compounds, 1.5% hits;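 active means inhibition above a per-plate cutoff, the mean inhibition of test compounds on that plate plus 3 SD, cut at about 49% in these data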
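Test system – hTAAR1-expressing CHO RD-HGA16 cells, Gα16-coupled · Also added – β-PEA at EC80 concentration, post-compound challenge · Compound – 3 µM, single point · Incubation – dye loading 75 min at 37 °C, then 30 min room temperature · Measured by – Fluo-8 intracellular calcium dye fluorescence, real-time kinetic reads · Benchmarks – vehicle and agonist controls · Replicates – singlicate, one well per test compound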
TAAR1 ag – human TAAR1 agonism. AID 624467. CHO RD-HGA16 TAAR1, Fluo-8 calcium fluorescence; vehicle wells 0%, saturating PEA agonist 100%. activation, % at 3 µM. 360,000 compounds, 0.99% hits. Q96RJ0;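 active means activation above the mean activation of all test compounds in the run plus 3 SD, cut at about 38% in these data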
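System: CHO RD-HGA16 cells carrying human TAAR1 plus Gα16; Incubation: 17-24 h seeding, 75 min 37 °C dye, 30 min RT; Measured by: Fluo-8 fluorescence, 5 s baseline then 140 s kinetic read; Control set: DMSO and PEA EC100; Replication: single well for each compound.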
OX1R antag-2 – human HCRTR1 antagonism; O43613; CHO/OX1R cells, Fluo-8 calcium fluorescence, orexin A; inhibition, % at 5 µM; 330,000 compounds, 0.43% hits;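 active means inhibition above its plate's threshold, mean inhibition of all tested compounds on the plate plus 3 SD, cut at about 37% in these data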
CHO parental Ca – counter-screen for OX1R antagonists: effect in parental CHO cells. parental CHO-K1, ATP-induced calcium, Fluo-8 fluorescence. inhibition, % at 5.6 µM. 330,000 compounds, 0.63% hits;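 active means inhibition above that plate's mean sample inhibition plus 3 SD, cut at about 26% in these data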
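Assay system – parental CHO cells · Reagent – ATP stimulus · Detection – intracellular calcium via Fluo-8 no-wash fluorescent dye · Evaluation – percent inhibition of ATP-evoked calcium rise, normalized to controls · Controls – ATP wells versus no-ATP DMSO wells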
A number is an active result; . = inactive; / = not tested or not shown.

SMILES	OX1R antag-1	TAAR1 antag	TAAR1 ag	OX1R antag-2	CHO parental Ca
CCc1cccc(C)c1NC(=O)CN(C)Cc1ccc(Br)cc1	.	.	.	.	40
Cc1ccc(Nc2nc(NCc3ccco3)c3ccccc3n2)cc1	.	.	50.2	47.3	56.5
CCc1nc2ccc(C(=O)NCCOc3ccc(OC)cc3)cn2c1N(C=O)Cc1ccc(OC)cc1	/	.	.	/	/
CN(C)c1ccc(NC(=O)/C=C/c2ccccc2Cl)cc1	64	.	.	.	.
N#C/C(N=Nc1ccccc1O)=N\Nc1ccccc1O	.	66	.	.	.
Cn1cnc2ncnc(Oc3ccc(Br)cc3)c21	/	.	.	/	/
O=[N+]([O-])c1cnccc1Nc1ccccc1	57.7	.	.	.	.
CS(=O)(=O)NCCCNc1ccc(Cl)cc1[N+](=O)[O-]	43	.	.	.	.
CCN1CCN(C(=O)C2CCCN(S(=O)(=O)c3cccc4nsnc34)C2)CC1 (stereo not given)	51.6	.	.	.	.
CS(=O)(=O)c1ccc(-c2sc3ccccc3c2C#CCCO)cc1	.	54	.	.	.
COc1ccc(N=Nc2c(C)[nH][nH]c2=O)cc1	57	.	.	.	.
CC(C)[C@H](NC(=O)c1ccc(Cl)c(Cl)c1)C(=O)N1CCC[C@H]1C(=O)NCc1ccccc1	/	.	.	/	/
Cc1nc(-c2cccc(NC(=O)c3cccs3)c2)cs1	.	.	.	.	.
CC(C)Nc1nc(NC(C)C)nc(N(C)N)n1	.	.	.	.	99.8
CCc1ccc(CNC(=O)c2cc3c(C)nc4ccccc4c3o2)cc1	79.3	.	.	.	45.9
Oc1cccc(Nc2nc(NCC3CCCO3)c3ccccc3n2)c1 (stereo not given)	.	/	/	.	.
COc1ccc(OC)c(NC(=O)CCn2ccnc2)c1	.	.	.	.	.
C/C=C(/C)C(=O)OC1CC(C)(C)C[C@H]2C3=CC[C@@H]4[C@@]5(C)CCC(O[C@@H]6O[C@@H](C(=O)O)[C@@H](O)C(O[C@@H]7OC[C@H](O)[C@@H](O)[C@@H]7O[C@@H]7OC(CO)C(O)[C@@H](O)[C@@H]7O)C6O[C@@H]6OC(CO)C(O)C(O)C6O)[C@@](C)(CO)[C@@H]5CC[C@]4(C)[C@]3(C)CC(O)[C@@]12CO (stereo not given in full)	.	/	/	104	101
CCCCCCCCN1C(=O)[C@@H](CC(=O)NCCCOC)C[C@@]2(C(=O)OC)C1=C[C@H](C1CCCC1)O[C@@H]2C	/	.	.	/	/
Brc1cc2c(cc1Br)OCCOCCOCCOCCO2	.	.	.	.	.
COc1ccccc1NC(=O)CSc1nc2ncccc2[nH]1	.	.	.	.	.
CNCCNC[C@H](Cc1cccc2ccccc12)NCCc1ccccc1	.	.	37.6	.	.
CC(Sc1nnc(CN2CCCC2)n1Cc1ccccc1)C(=O)Nc1ccc(F)cc1Cl (stereo not given)	/	.	.	/	/
COc1cccc(C(=O)Nc2ccc3nc(N4CCN(c5ncccn5)CC4)cc(C)c3c2)c1OC	59	/	/	.	.
Cc1ccc(S(=O)(=O)N2CCN(c3ncnc4sccc34)CC2)cc1	.	.	.	.	37
SMILES	OX1R antag-1	TAAR1 antag	TAAR1 ag	OX1R antag-2	CHO parental Ca
COc1ccc(CNC(=O)c2cc3c(C)nc4ccccc4c3o2)c(OC)c1	55.6	/	/	.	56.7
COc1ccc(/C=C2/CCc3ccccc3C2=O)cc1OC	.	.	.	.	.
Cc1ccc(Br)cc1S(=O)(=O)N1CCN(c2ccccc2)CC1	.	.	.	.	35.6
COc1cccc(-c2c(C(=O)N/N=C/c3ccncc3)nnn2-c2nonc2N)c1	.	.	.	.	.
Cc1ccc(C(=O)NC2CCCCN(C)C2=O)c(C)c1 (stereo not given)	/	.	.	/	/
Cc1ccc(Cn2ccc(O)c(Cc3ccccc3)c2=O)cc1	.	.	.	.	.
COc1ccc(NC(=O)C(C)Sc2nnc3c4c(nc(-c5ccc(OC)cc5)n23)CC(C)(C)OC4)cc1 (stereo not given)	.	.	.	.	.
O=C(NCC1CCCO1)C1CCCN(S(=O)(=O)c2cccc3nsnc23)C1 (stereo not given)	55.3	.	.	.	.
CCOC(=O)CNS(=O)(=O)c1cc(-c2nnc(Nc3ccc4c(c3)OCO4)c3ccccc23)ccc1C	.	59	.	71	57
CC1=NNC(=O)/C1=C\c1cn(-c2ccccc2)nc1-c1ccc(Cl)cc1	.	.	.	53	37
Cc1ccc(/C=N/NC(=O)c2nnn(-c3nonc3N)c2C(C)C)o1	.	.	38	.	.
CC1CCCC(NC(=O)COC(=O)COc2ccc(Br)cc2)C1C (stereo not given)	.	.	.	.	.
CCCCc1c(-c2ccccc2)ncn1CCc1ccccc1OC	/	.	.	/	/
CC1CCCN(c2cc(N(C)CCO)c([N+](=O)[O-])c3nonc23)C1 (stereo not given)	48	.	.	.	.
CC(=O)OCCCNc1cc(Sc2nc3ccccc3s2)c2nonc2c1[N+](=O)[O-]	.	/	/	.	.
O=C(/C=C/c1cccc(Cl)c1)c1ccc([N+](=O)[O-])o1	.	.	57	.	.
O=C(NC1CC1)c1sc2cc([N+](=O)[O-])ccc2c1Cl	68.6	.	.	.	.
COC(=O)[C@]12C[C@H](CC(=O)N3CCOCC3)C(=O)N(Cc3ccc4c(c3)OCO4)C1=C[C@H](C(C)(C)C)O[C@@H]2C	/	.	.	/	/
CCCCNC(=O)C1(C)CCN1Cc1cccc2c(OC)cc(C(=O)OCC)cc12 (stereo not given)	/	.	.	/	/
Cc1ccc(C(=O)Nc2cccc(NC(=O)c3cccs3)c2)c(C)c1	64	.	.	.	.
O=C(N[C@H](Cc1ccccc1)C(=O)NCCCN1CCCC1=O)[C@H]1O[C@@H](n2ccc(=O)[nH]c2=O)[C@H](O)[C@@H]1O	/	.	.	/	/
CC1(C)CC(=O)/C(=C(\O)Cc2ccccc2)C(=NCCCCCC(=O)O)C1	.	.	.	.	.
C=C(C)COc1ccc(-c2[nH]ncc2Oc2ccccc2OC)c(O)c1	.	.	.	.	.
COc1ccc(-n2nc3cc(N)c(Br)cc3n2)cc1	43	.	.	.	.

Screening data (PubChem)
